dFosB act-1 – activators of delta FosB homodimer, primary screen, biochemical, fluorescence polarization, TAMRA-CDK5 oligo, single point. Protein FosB (Mus musculus), P13346. purified delta FosB; percent of positive-control signal above neutral wells. activation, % at 25 µM. 340,000 compounds, 0.99% hits;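 active = mean activation above about 17%, with every replicate also reaching it, limit read from the data, passing the limit was not always enough; inconclusive = only one of the two conditions met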
Ecoli rRNA inh – reduced GFP signal of wild-type E. coli, primary screen, bacterial rRNA inhibitor project, GFP/RFP fluorescence, OD600, single point | GFP signal change (wild-type ribosome), % (concentration not given with the values) | E. coli WT GFP vs humanized-ribosome RFP mutants, 24 h; hits give low values; DMSO median 0, no signal -100 | AID 720706, 2013 | 350,000 compounds, 1.6% hits;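 active = significant combined selectivity score with lowered wild-type GFP, culture density cut under 30%, mutant RFP and density less affected; inactive = any of these conditions unmet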
SR-BI uptake up – activators of SR-BI mediated DiI-HDL uptake, primary screen, ldlA[mSR-BI] CHO cells, DiI fluorescence. activation, % at 12.5 µM. AID 504775, 2011. 3 h; 100 = double the neutral-control signal. 320,000 compounds, 0.096% hits;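 active = mean replicate activation of at least 60% and every replicate at or above 60%; inconclusive = mean or all-replicate condition met, but not both; inactive = mean below 60% and not all replicates reaching 60%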;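 note: 0% = median plate neutral-control signal and 100% = twice that signal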
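System: LDL receptor-deficient CHO ldlA cells overexpressing murine SR-BI | Timing: 3 h uptake period with compound, 37 °C | Medium: HEPES-buffered (25 mM, pH 7.4) F12 plus 0.5% BSA | Dosing: Single-point compound dose | Signal: Bottom-read fluorescence, 550/595 nm | Read-out: Retained DiI signal reflecting DiI-HDL uptake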
Xi reactivation – activators of inactive X chromosome reactivation, primary screen, imaging, XiGFP fibroblasts, GFP high-content imaging, set 2 | XiGFP mouse fibroblasts, % GFP-positive cells imaging, 3 d; cells co-treated with 5-aza-dC sensitizer; scaled so ellipticine positive control = 100% | activation, % at 7.58 µM | 360,000 compounds, 0.055% hits;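 active = mean normalized replicate activation at least 10% and every replicate at or above 10%; inconclusive = only one of the two criteria met; inactive = mean below 10% and not all replicates reach 10%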;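 note: 0% = median of on-plate neutral control wells and 100% = ellipticine 6 µM median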
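Material: XiGFP fibroblasts, SV40-immortalized; Buffer or medium: DMEM containing 5-aza-dC; Compound dosing: single point; Times: 3 days compound exposure.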
SR-BI DiI inh – inhibitors of SR-BI mediated HDL lipid uptake, primary screen, ldlA[mSR-BI] cells, fluorescence, single point. Scavenger receptor class B member 1 (Mus musculus), Q61009. ldlA[mSR-BI] CHO cells, DiI-HDL uptake fluorescence, 3 h. inhibition, % at 12.5 µM. 320,000 compounds, 0.96% hits. AID 488896, 2010;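 active = mean replicate inhibition of at least 70% and a set share of replicates each scoring 70 or more; inconclusive = meets just one of the two criteria; inactive = fails both criteria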;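 note: 0% = median of neutral control wells and 100% = median of positive control wells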
Target sequence (Q61009 whole entry, looked up): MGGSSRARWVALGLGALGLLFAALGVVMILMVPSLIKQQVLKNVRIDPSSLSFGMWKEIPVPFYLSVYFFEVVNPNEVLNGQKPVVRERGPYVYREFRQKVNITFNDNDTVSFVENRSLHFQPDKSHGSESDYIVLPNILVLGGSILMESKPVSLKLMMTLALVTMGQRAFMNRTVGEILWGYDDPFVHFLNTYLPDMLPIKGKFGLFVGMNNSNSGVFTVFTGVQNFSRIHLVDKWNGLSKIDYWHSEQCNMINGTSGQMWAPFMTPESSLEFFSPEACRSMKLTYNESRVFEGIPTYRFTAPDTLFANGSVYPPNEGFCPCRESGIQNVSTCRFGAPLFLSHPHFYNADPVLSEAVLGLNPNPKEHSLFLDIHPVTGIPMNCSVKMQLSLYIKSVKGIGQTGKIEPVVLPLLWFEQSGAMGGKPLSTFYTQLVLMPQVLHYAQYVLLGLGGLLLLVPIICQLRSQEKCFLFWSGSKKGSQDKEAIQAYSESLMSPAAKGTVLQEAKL
PvdQ inh – P. aeruginosa PvdQ acylase inhibitors, primary screen, biochemical, fluorescence, plate reader and imaging, single point | purified PvdQ acylase | inhibition, % at 10 µM | 340,000 compounds, 0.063% hits; in the data active = inhibition above about 30%, passing the limit was not always enough; inconclusive = no clear call, values can overlap the other calls;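 note: 0% = vehicle neutral wells and 100% = reference inhibitor wells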
dFosB act-2 – activators of mouse delta FosB DNA binding, confirmation, biochemical, fluorescence polarization, TAMRA-CDK5 oligo, cherry-picked samples. shares compounds with dFosB act-1. purified delta FosB; normalised: neutral wells 0, positive control 100. activation, % at 24.9 µM. 2,400 tested, under 10 active. AID 588690, 2011;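 active = highest replicate activation at or above 34% and every replicate reaching that threshold; inconclusive = meets only one of the two criteria; inactive = meets neither criterion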;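 note: higher polarization means more probe DNA bound by delta FosB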
* = called active by the depositor; ? = inconclusive; . = no result shown. Most compounds without a hit are left out; they make up all but 2.6% or so of the library.

SMILES | dFosB act-1 | Ecoli rRNA inh | SR-BI uptake up | Xi reactivation | SR-BI DiI inh | PvdQ inh | dFosB act-2
CCn1cc(CN2CCCC(C(=O)c3ccc(-c4ccccc4)c(F)c3)C2)cn1 (stereo not given) | -8 | -13 | -14 | 0 | 14 | -4 | .
Cc1cc2nc(-c3ccc(SCC(=O)Nc4ccc5c(c4)OCCO5)nc3)[nH]c2cc1C | 32* | 12 | -23 | . | 23 | -11 | 3
C[C@H]1CN([C@@H](C)CO)C(=O)c2cc(NS(=O)(=O)c3ccccc3)ccc2O[C@H]1CN(C)S(=O)(=O)c1ccccc1 | . | -2 | . | 0 | . | . | .
CCOc1ccc(NC(=O)N(CCC(C)C)C2CCN(C(C)=O)CC2)cc1 | 2 | . | -26 | . | 26 | -6 | .
CCOc1ccccc1NC(=O)CSc1nnnn1Cc1ccccc1 | -4 | . | -22 | . | 22 | -12 | .
Cc1ccc2nc(-c3ccc(SCC(=O)Nc4ccc5c(c4)OCCO5)nc3)[nH]c2c1 | 50* | . | . | . | . | -4 | -5
COc1ccc2c(Cl)c(C(=O)N/N=C/c3ccc4c(c3)OCO4)sc2c1 | 34* | . | . | . | . | -10 | 0
Fc1ccc(N2CCN(C3=Nc4cccc5cccc3c45)CC2)cc1 | 22* | -54 | -46 | 0 | 46 | 2 | 2
O=C(Cc1ccccc1)NC(NC(=S)Nc1cc(Cl)ccc1Cl)C(Cl)(Cl)Cl (stereo not given) | 22* | . | -17 | . | 17 | -12 | 0
CCCN(C)C[C@H]1Oc2ncc(C#Cc3ccc(OC)cc3)cc2C(=O)N([C@@H](C)CO)C[C@H]1C | . | 6 | . | 0 | . | . | .
CN(C)CCCN1C(=O)c2cccc3c(Br)ccc(c23)C1=O | 32* | -22 | 26 | 0 | -26 | -13 | 3
CCOc1ccc(-n2nnnc2SCC(=O)Nc2ccc(NC(C)=O)cc2)cc1 | 19* | 14 | -3 | 0 | 3 | -19 | 4
COC(=O)N(C)C[C@H]1OCc2ccccc2-c2ccccc2C(=O)N([C@H](C)CO)C[C@H]1C | . | 2 | . | 0 | . | . | .
Cc1ccc(NC(=O)c2cc(-c3ccc4c(c3)OCO4)on2)cc1 | 18* | 16 | 26 | 0 | -26 | -12 | 3
COc1ccc(-c2cc3c(nn2)-c2ccccc2C3=O)cc1 | -3 | 6 | -25 | 0 | 25 | -9 | .
COc1cccc(-c2cc(C(=O)Nc3cccnc3Cl)no2)c1 | 31* | -51 | -10 | 0 | 10 | -7 | -2
NC(=O)c1ccsc1NC(=O)CSc1nnc(C2CC2)n1Cc1ccccc1 | 2 | . | 11 | . | -11 | -10 | .
COc1ccccc1/C=C(/C(=O)OCC(=O)Nc1ccc(N(C)C)cc1)c1ccccc1 | -4 | . | 24 | 0 | -24 | 9 | .
CCCCOc1ccccc1NC(=O)Cn1c(-c2nonc2N)nc2ccccc21 | 74* | . | -17 | . | 17 | -14 | 2
Cc1ccc(S(=O)(=O)Oc2ccc(/C=N/N=C3/NC(=O)C(CC(=O)O)S3)cc2)cc1[N+](=O)[O-] (stereo not given) | -9 | -7 | -6 | 1 | 6 | -5 | .
COc1ccccc1/C=C(\NC(=O)c1ccc(OC)c(OC)c1)C(=O)Nc1cc([N+](=O)[O-])ccc1C | 28* | 4 | -20 | 0 | 20 | 3 | -2
Cc1ccc(C)c(NC(=O)CCC(=O)NNS(=O)(=O)c2ccc(Cl)cc2)c1 | 23* | 8 | 0 | 0 | 0 | -9 | -1
O=C(O)CCCNc1ccc(S(=O)(=O)Nc2ccccc2C(=O)O)cc1C(=O)O | -5 | . | 35 | . | 8 | 6 | .
COc1ccc(C2=NN(C(=O)c3ccccc3)C(c3ccc(OC)c(OC)c3)C2)cc1OC (stereo not given) | -6 | -7 | 3 | 0 | -3 | 2 | .
CCCCCCNC(=O)O[C@H]1Cn2c(=O)n(CCCCCC)c(=O)n2[C@@H]2CN(S(=O)(=O)c3ccc(C)cc3)C[C@]12O | . | 7 | . | 0 | . | . | .
SMILES | dFosB act-1 | Ecoli rRNA inh | SR-BI uptake up | Xi reactivation | SR-BI DiI inh | PvdQ inh | dFosB act-2
NC(=O)c1nsc(C(=O)N(c2ccccc2F)C(C(=O)NCc2ccccc2)c2ccc(O)cc2)c1N (stereo not given) | 32* | -37 | 8 | 0 | -8 | -2 | 4
Cc1cc(C)c(NC(=O)Cn2nnc(C(=O)NCc3ccc4c(c3)OCO4)c2N)c(C)c1 | 75* | . | 13 | . | -13 | -5 | 0
Cc1cc(OCc2nc(-c3ccc(NC(=O)c4cccnc4)cc3)no2)ccc1Cl | 78* | . | -32 | . | 32 | -12 | -1
CCC(=O)N(C)C[C@H]1Oc2cc(-c3cncnc3)ccc2S(=O)(=O)N([C@H](C)CO)C[C@H]1C | . | 5 | . | 0 | . | . | .
Cc1cc(F)ccc1NC(=O)c1cccnc1 | 1 | 15 | . | 0 | . | -14 | .
O=C(N/N=C/c1cccc([N+](=O)[O-])c1)c1cc(-c2ccc3c4c(cccc24)CC3)n[nH]1 | 3 | 3 | -45 | 0 | 45 | 4 | .
C[N+](C)(C)CC(=O)N/N=C/c1c2ccccc2cc2ccccc12 | 31* | -7 | 24 | 0 | -24 | -10 | 1
COc1cccc(-n2nnc3c(=O)n(CC(=O)Nc4ccc(C)cc4)cnc32)c1 | 27* | -2 | 22 | 0 | -22 | -9 | -6
CCOc1ccccc1/C=N/NC(=O)c1c(C)nc2ccc(Br)cn12 | -3 | 9 | -66 | 0 | 66 | -7 | .
CC(C)NC(=O)Nc1ccc2c(c1)C(=O)N([C@@H](C)CO)C[C@@H](C)[C@@H](CN(C)Cc1ccncc1)O2 | . | 2 | . | 0 | . | . | .
Cc1ccc(C(=O)N/N=C\c2ccc(OC(=O)c3cccc(F)c3)cc2)cn1 | 31* | 7 | . | 0 | . | -9 | 0
CCOC(=O)COc1nc(C)c(Br)c(OC)n1 | -10 | 6 | 7 | . | -7 | -1 | .
CC(=O)Oc1cccc(N2C(=O)c3ccc(C(=O)Nc4c[nH]c(=O)[nH]c4=O)cc3C2=O)c1 | 20* | . | 11 | . | -11 | -8 | 1
O=C(CSc1nnc(NC(=O)c2ccco2)s1)Nc1ccc(F)cc1F | 20* | 8 | 32 | 0 | -32 | 3 | 1
Cc1ccccc1Nc1nnc(SCC(=O)N(C)C2CCS(=O)(=O)C2)s1 (stereo not given) | 1 | . | 14 | 0 | -14 | -21 | .

Source: PubChem
